From ChEMBL document CHEMBL3872208, “Synthesis and pharmacological characterization of novel N-(trans-4-(2-(4-(benzo[d]isothiazol-3-yl)piperazin-1-yl)ethyl)cyclohexyl)amides as potential multireceptor atypical antipsychotics” (Eur J Med Chem, 2016) come the findings set out here.

Active and inactive are the calls of the source. No cut-off for these calls is given here.

The subject of assay [1] is CHO. Description: Selectivity ratio of Ki for displacement of [3H]spiperone from recombinant human D2L receptor expressed in CHO cell membranes to Ki for displacement of [3H]methyl-spiperone from recombinant human D3 receptor expressed in CHO cell membranes. The method, boiled down:
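D2L binding: CHO membranes (16 µg protein) with 0.3 nM [3H]methyl-spiperone in 50 mM Tris-HCl pH 7.4, 120 mM NaCl, 10 mM MgCl2, 1 mM EDTA, with butaclamol for nonspecific binding. D3 binding: membranes (8 µg) with 0.3 nM [3H]methyl-spiperone in the same Tris buffer with 5 mM KCl, 5 mM MgCl2, 5 mM EDTA, with (+)butaclamol for nonspecific binding. Both run 60 min at 22 °C, then GF/B filtration. Ki by Cheng–Prusoff; ratio is D2 Ki/D3 Ki.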
(In a radioligand displacement assay an active substance lowers the binding of a labelled ligand.)

For assay [2], the target named is D(2) dopamine receptor (Homo sapiens, UniProt P14416). Description: Displacement of [3H]spiperone from recombinant human D2L receptor expressed in CHO cell membranes after 60 mins by scintillation counting method.
Chain of D(2) dopamine receptor (P14416 whole entry): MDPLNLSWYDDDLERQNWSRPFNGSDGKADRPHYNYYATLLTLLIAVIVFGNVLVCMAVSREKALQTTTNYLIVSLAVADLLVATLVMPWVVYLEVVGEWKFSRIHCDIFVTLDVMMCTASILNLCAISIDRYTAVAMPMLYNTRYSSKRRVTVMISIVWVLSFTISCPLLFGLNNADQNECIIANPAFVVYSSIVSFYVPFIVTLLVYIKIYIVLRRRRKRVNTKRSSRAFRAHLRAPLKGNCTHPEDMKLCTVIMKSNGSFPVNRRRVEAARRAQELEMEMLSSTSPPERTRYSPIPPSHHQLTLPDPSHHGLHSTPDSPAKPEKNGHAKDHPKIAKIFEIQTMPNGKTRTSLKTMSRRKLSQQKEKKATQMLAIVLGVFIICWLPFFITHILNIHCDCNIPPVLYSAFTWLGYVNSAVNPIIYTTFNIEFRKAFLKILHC
Assay [3] concerns the target D(3) dopamine receptor (Homo sapiens, UniProt P35462). Description: Displacement of [3H]methyl-spiperone from recombinant human D3 receptor expressed in CHO cell membranes after 60 mins by scintillation counting method.
Assay [4] addresses T1, 5-hydroxytryptamine receptor 1A (Homo sapiens, UniProt P08908).
T1 sequence (P08908 whole entry): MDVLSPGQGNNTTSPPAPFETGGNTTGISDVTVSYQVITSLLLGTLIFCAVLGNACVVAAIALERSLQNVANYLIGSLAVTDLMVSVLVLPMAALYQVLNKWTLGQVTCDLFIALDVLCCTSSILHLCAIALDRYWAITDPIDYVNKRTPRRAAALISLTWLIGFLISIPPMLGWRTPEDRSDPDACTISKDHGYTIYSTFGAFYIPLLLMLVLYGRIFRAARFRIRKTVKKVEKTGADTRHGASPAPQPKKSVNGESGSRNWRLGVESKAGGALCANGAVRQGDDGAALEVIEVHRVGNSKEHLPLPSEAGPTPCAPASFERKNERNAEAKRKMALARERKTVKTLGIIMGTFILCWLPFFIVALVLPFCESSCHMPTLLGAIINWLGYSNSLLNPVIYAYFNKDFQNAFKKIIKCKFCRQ
Put plainly: Displacement of [3H]8-OH-DPAT from recombinant human 5-HT1A receptor expressed in HEK293 cell membranes after 60 mins by scintillation counting method.

In assay [5] the target is 5-hydroxytryptamine receptor 2A (Homo sapiens, UniProt P28223). Description: Displacement of [3H]ketanserin from recombinant human 5-HT2A receptor expressed in HEK293 cell membranes after 60 mins by scintillation counting method.
Chain of 5-hydroxytryptamine receptor 2A (P28223 whole entry): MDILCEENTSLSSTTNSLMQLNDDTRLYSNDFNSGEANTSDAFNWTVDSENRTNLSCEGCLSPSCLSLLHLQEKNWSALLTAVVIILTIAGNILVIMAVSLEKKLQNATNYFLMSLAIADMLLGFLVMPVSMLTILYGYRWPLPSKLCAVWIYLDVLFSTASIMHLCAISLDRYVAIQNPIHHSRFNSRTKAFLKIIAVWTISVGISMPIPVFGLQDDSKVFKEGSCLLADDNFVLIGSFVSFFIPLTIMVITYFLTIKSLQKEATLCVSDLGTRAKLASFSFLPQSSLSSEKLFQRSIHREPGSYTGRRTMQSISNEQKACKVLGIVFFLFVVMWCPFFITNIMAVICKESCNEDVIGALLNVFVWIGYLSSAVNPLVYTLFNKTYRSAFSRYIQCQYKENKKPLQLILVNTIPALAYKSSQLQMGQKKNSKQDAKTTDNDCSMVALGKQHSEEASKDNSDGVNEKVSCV
Assay [6] has as its system Rattus norvegicus. Put plainly: Antipsychotic activity in Sprague-Dawley rat assessed as inhibition of conditioned avoidance behavior at 1.0 to 2.0 mg/kg, ip administered as single dose measured after 1 hr. The class given is functional, organism-based. Put shortly:
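Male SD rats (150–180 g, 6 per group) trained in automated shuttle-boxes; only rats exceeding 80% avoidance were used. Single i.p. dose of 1.0 or 2.0 mg/kg given 1 h before a 20-trial session. Read-out is percentage of avoidance (mean ± SEM, n = 6), compared with the vehicle group.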

Chain of D(3) dopamine receptor (P35462 whole entry): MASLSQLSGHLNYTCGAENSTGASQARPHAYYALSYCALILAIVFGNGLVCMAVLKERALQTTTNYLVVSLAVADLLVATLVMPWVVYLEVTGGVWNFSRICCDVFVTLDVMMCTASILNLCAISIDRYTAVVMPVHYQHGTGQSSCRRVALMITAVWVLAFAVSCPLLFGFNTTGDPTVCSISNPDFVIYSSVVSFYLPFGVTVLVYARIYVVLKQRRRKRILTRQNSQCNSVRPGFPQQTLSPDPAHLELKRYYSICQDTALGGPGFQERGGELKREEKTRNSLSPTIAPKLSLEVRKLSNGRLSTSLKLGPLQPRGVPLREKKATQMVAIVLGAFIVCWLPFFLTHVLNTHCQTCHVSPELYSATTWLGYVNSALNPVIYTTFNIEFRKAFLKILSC

As for `O=C(N[C@H]1CC[C@H](CCN2CCN(c3nsc4ccccc34)CC2)CC1)c1ccc[nH]1`, in assay [1], the Ratio Ki was determined as 0.68.

Consider `O=C(NCc1ccccc1)N[C@H]1CC[C@H](CCN2CCN(c3nsc4ccccc34)CC2)CC1`, for which the Ratio Ki in assay [1] was found to be 7.78. The Ki in assay [2] came to 1.4 nM; in assay [3] it was 0.18 nM; in assay [4], 5.3 nM; in assay [5], 0.91 nM.

`O=C(N[C@H]1CC[C@H](CCN2CCN(c3nsc4cc([N+](=O)[O-])ccc34)CC2)CC1)c1ccco1`: in assay [1], the Ratio Ki was 108. In addition, the Ki in assay [2] turned out to be 26 nM; in assay [3], 0.24 nM; in assay [4], 39 nM; in assay [5], 1.8 nM.

Take `O=C(N[C@H]1CC[C@@H](CCN2CCN(c3nsc4ccccc34)CC2)CC1)c1ccco1`: in assay [1], the Ratio Ki was found to be 2.74. Besides, the Ki was 6.3 nM in assay [2], 2.3 nM in assay [3], 2.2 nM in assay [4] and 0.19 nM in assay [5].

Take `O=C(N[C@H]1CC[C@H](CCN2CCN(c3nsc4ccccc34)CC2)CC1)C(F)(F)F`: in assay [1], the Ratio Ki was 6.3. Moreover, the Ki in assay [2] was determined as 1.7 nM; in assay [3], 0.27 nM; in assay [4], 1.1 nM; in assay [5], 0.63 nM.

With `O=C(N[C@H]1CC[C@H](CCN2CCN(c3nsc4ccccc34)CC2)CC1)c1ccccc1`, the Ratio Ki in assay [1] was determined as 7.02. Further, the Ki in assay [2] turned out to be 0.33 nM; in assay [3] it was 0.047 nM; in assay [4], 1.7 nM; in assay [5], 0.24 nM.

On to `O=C(c1ccco1)N1CCC(CCN2CCN(c3nsc4ccccc34)CC2)CC1`, for which, in assay [1], the Ratio Ki came to 2.2. The Ki was determined as 15 nM in assay [2], 7.3 nM in assay [3], 0.72 nM in assay [4] and 2.2 nM in assay [5].

For `CN(C(=O)N[C@H]1CC[C@H](CCN2CCN(c3nsc4ccccc34)CC2)CC1)c1ccccc1`, the values for the Ki in assay [3] and in assay [4] were 1.2 nM and 5.2 nM, respectively.

For `CC(=O)N[C@H]1CC[C@H](CCN2CCN(c3nsc4ccccc34)CC2)CC1`, in assay [1], the Ratio Ki worked out at 156. For the same compound, the Ki turned out to be 25 nM in assay [2], 0.16 nM in assay [3], 0.69 nM in assay [4] and 5.8 nM in assay [5].

As to `CS(=O)(=O)N[C@H]1CC[C@H](CCN2CCN(c3nsc4ccccc34)CC2)CC1`, the Ratio Ki in assay [1] was 93.7. Also, the Ki in assay [2] was determined as 8.9 nM; in assay [3], 0.095 nM; in assay [4], 1.3 nM; in assay [5], 0.28 nM.

Regarding `CN(C)C(=O)N[C@H]1CC[C@H](CCN2CCN(c3nsc4ccccc34)CC2)CC1`, the Ratio Ki in assay [1] was 1.33. The Ki in assay [2] came out at 0.53 nM; in assay [3], 0.4 nM; in assay [4], 1.2 nM; in assay [5] it was 0.6 nM.

Take `COCC(=O)N[C@H]1CC[C@H](CCN2CCN(c3nsc4ccccc34)CC2)CC1`: the Ratio Ki in assay [1] stood at 31. Moreover, the Ki came out at 9.6 nM in assay [2], 0.31 nM in assay [3], 3 nM in assay [4] and 0.24 nM in assay [5].

Consider `Nc1ccc2c(N3CCN(CC[C@H]4CC[C@H](NC(=O)c5ccco5)CC4)CC3)nsc2c1`, for which the Ratio Ki in assay [1] came to 12.7. For the same compound, the Ki is 14 nM in assay [2], 1.1 nM in assay [3], 33 nM in assay [4] and 4.3 nM in assay [5].

For `O=S(=O)(N[C@H]1CC[C@H](CCN2CCN(c3nsc4ccccc34)CC2)CC1)c1cccs1`, in assay [4], the Ki amounted to 1.1 nM. Further, the inhibition result in assay [6] was “Active”.

On to `CCOC(=O)N1CCC(CCN2CCN(c3nsc4ccccc34)CC2)CC1`, for which, in assay [1], the Ratio Ki was 1.15. Besides, the Ki in assay [2] amounted to 10 nM; in assay [3], 8.7 nM; in assay [4], 1.3 nM; in assay [5], 3.3 nM.

On to `O=C(Nc1cccnc1)N[C@H]1CC[C@H](CCN2CCN(c3nsc4ccccc34)CC2)CC1`, for which the Ratio Ki in assay [1] came to 9.27. Besides, the inhibition constant (Ki) is 0.51 nM in assay [2], 0.055 nM in assay [3], 12 nM in assay [4] and 0.14 nM in assay [5].

With `O=C(N[C@H]1CC[C@H](CCN2CCN(c3nsc4ccccc34)CC2)CC1)c1cccnc1`, the Ratio Ki in assay [1] is 9.44. Further, the Ki in assay [2] was 0.85 nM; in assay [3], 0.09 nM; in assay [4], 2.1 nM; in assay [5], 0.29 nM.

Consider `N[C@H]1CC[C@H](CCN2CCN(c3nsc4ccccc34)CC2)CC1`, for which the Ratio Ki in assay [1] was determined as 0.48. Moreover, the Ki is 4.6 nM in assay [2], 9.6 nM in assay [3], 7.2 nM in assay [4] and 0.21 nM in assay [5].

Turning to `CC(C)N(C(=O)N[C@H]1CC[C@H](CCN2CCN(c3nsc4ccccc34)CC2)CC1)C(C)C`, the Ratio Ki in assay [1] was found to be 0.51. The Ki was found to be 0.72 nM in assay [2], 1.4 nM in assay [3], 2.3 nM in assay [4] and 0.38 nM in assay [5].

In the case of `O=C(N[C@H]1CC[C@H](CCN2CCN(c3nsc4ccccc34)CC2)CC1)C1CC1`, the Ratio Ki in assay [1] came out at 4.05. Further, the Ki in assay [2] stood at 0.85 nM; in assay [3], 0.21 nM; in assay [4], 0.92 nM; in assay [5] it was 0.35 nM.

Regarding `O=C(N[C@H]1CC[C@H](CCN2CCN(c3nsc4ccccc34)CC2)CC1)C1CCCCC1`, in assay [1], the Ratio Ki worked out at 4.95. The Ki in assay [2] came to 0.94 nM; in assay [3], 0.19 nM; in assay [4] it was 5.6 nM; in assay [5], 0.36 nM.

Turning to `CCCS(=O)(=O)N[C@H]1CC[C@H](CCN2CCN(c3nsc4ccccc34)CC2)CC1`, the Ratio Ki in assay [1] worked out at 8.64. The Ki worked out at 1.9 nM in assay [2], 0.22 nM in assay [3], 1.1 nM in assay [4] and 0.34 nM in assay [5].

On to `CCN(C)C(=O)N[C@H]1CC[C@H](CCN2CCN(c3nsc4ccccc34)CC2)CC1`, for which, in assay [1], the Ratio Ki is 0.65. The Ki in assay [2] was determined as 0.51 nM; in assay [3] it was 0.78 nM; in assay [4], 1.4 nM; in assay [5], 0.5 nM.

With `O=C(NC[C@H]1CC[C@H](CN2CCN(c3nsc4ccccc34)CC2)CC1)c1ccco1`, the Ratio Ki in assay [1] is 8.9. Further, the Ki was 8.9 nM in assay [2], 1 nM in assay [3], 5.3 nM in assay [4] and 16 nM in assay [5].

In the case of `O=C(N[C@H]1CC[C@H](CCN2CCN(c3nsc4ccccc34)CC2)CC1)N1CCOCC1`, the Ratio Ki in assay [1] was 1.38. Also, the Ki was found to be 2.2 nM in assay [2], 1.6 nM in assay [3], 15 nM in assay [4] and 3.2 nM in assay [5].

As for `Cc1ccc(S(=O)(=O)N[C@H]2CC[C@H](CCN3CCN(c4nsc5ccccc45)CC3)CC2)cc1`, the Ratio Ki in assay [1] stood at 6.77. Further, the Ki in assay [2] came to 0.42 nM; in assay [3], 0.062 nM; in assay [4], 3.9 nM; in assay [5] it was 0.26 nM.

As to `CN([C@H]1CC[C@H](CCN2CCN(c3nsc4ccccc34)CC2)CC1)S(=O)(=O)c1cccs1`, the Ratio Ki in assay [1] turned out to be 6.52. For the same compound, the Ki in assay [2] worked out at 0.3 nM; in assay [3], 0.046 nM; in assay [4] it was 2.9 nM; in assay [5], 1.2 nM.

`O=C(N[C@H]1CC[C@H](CCN2CCN(c3nsc4ccccc34)CC2)CC1)c1cccs1`: the Ratio Ki in assay [1] stood at 3.4. In addition, the Ki in assay [2] is 0.19 nM; in assay [3], 0.056 nM; in assay [4], 1.1 nM; in assay [5] it was 0.15 nM.

As for `CCCC(=O)N[C@H]1CC[C@H](CCN2CCN(c3nsc4ccccc34)CC2)CC1`, the Ratio Ki in assay [1] came to 20. The inhibition constant Ki in assay [2] stood at 2.8 nM; in assay [3], 0.14 nM; in assay [4] it was 2.1 nM; in assay [5], 0.87 nM.

In the case of `CCOC(=O)N[C@H]1CC[C@@H](CCN2CCN(c3nsc4ccccc34)CC2)CC1`, the Ratio Ki in assay [1] was determined as 2. Also, the Ki in assay [2] amounted to 4 nM; in assay [3] it was 2 nM; in assay [4], 0.57 nM; in assay [5], 0.18 nM.

For the compound `CCC(=O)N[C@H]1CC[C@H](CCN2CCN(c3nsc4ccccc34)CC2)CC1`, the Ratio Ki in assay [1] was 346. Also, the inhibition constant (Ki) in assay [2] turned out to be 18 nM; in assay [3], 0.052 nM; in assay [4] it was 1.5 nM; in assay [5], 1.1 nM.

Regarding `O=S(=O)(N[C@H]1CC[C@H](CCN2CCN(c3nsc4ccccc34)CC2)CC1)c1cccnc1`, the Ratio Ki in assay [1] was 6.03. In addition, the Ki was 0.35 nM in assay [2], 0.058 nM in assay [3], 11 nM in assay [4] and 8.1 nM in assay [5].

One may read the Ki as a dissociation constant, usually derived from enzyme kinetics or from competition with a known ligand.
